According to ChEMBL document CHEMBL2146377, “Rational design of 4-aryl-1,2,3-triazoles for indoleamine 2,3-dioxygenase 1 inhibition” (J Med Chem, 2012):
The source made the active and inactive calls. The calls are words filed in the database; no cut-off is given here.

Columns and labels:
[1] = biological target: T1, Indoleamine 2,3-dioxygenase 1 (Homo sapiens, UniProt P14902); assay: Inhibition of human recombinant N-terminal His-tagged IDO1 (Ala2 to Gly403) overexpressed in Escherichia coli BL21 at pH 6.5 after 60 mins by HPLC analysis
Target sequence in this assay (P14902 whole entry): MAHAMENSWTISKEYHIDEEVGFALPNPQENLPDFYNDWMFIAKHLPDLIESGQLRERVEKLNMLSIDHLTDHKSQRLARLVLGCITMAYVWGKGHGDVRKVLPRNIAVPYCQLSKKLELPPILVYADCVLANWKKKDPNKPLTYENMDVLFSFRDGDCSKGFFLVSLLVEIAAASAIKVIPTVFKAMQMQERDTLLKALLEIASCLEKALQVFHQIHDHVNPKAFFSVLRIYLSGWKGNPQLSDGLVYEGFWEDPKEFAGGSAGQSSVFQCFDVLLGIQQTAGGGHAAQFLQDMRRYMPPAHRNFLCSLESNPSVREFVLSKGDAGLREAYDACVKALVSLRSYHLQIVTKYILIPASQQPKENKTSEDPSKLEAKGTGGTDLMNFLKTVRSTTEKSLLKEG

HepG2 = assay: Cytotoxicity against human HepG2 cells after 24 hrs by MTS-PMS assay; type: functional; details: HepG2, 24 h, read-out: LD50 (the source's name)
Method in brief: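 Hep G2 cells (2 × 10⁴ per well) in IMDM with 10% FCS exposed to compound titrated 0.001–100 μM for 24 h at 37 °C; living cells counted by MTS/PMS assay; LD₅₀ reported as mean of at least two independent assays with standard deviation.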

[2] = biological target: Tryptophan 2,3-dioxygenase (Mus musculus, UniProt P48776); assay: Inhibition of mouse TDO in P815 clone 12 cells by HPLC analysis; type: cell-based
Sequence of Tryptophan 2,3-dioxygenase (Mus musculus, UniProt P48776) (P48776 whole entry): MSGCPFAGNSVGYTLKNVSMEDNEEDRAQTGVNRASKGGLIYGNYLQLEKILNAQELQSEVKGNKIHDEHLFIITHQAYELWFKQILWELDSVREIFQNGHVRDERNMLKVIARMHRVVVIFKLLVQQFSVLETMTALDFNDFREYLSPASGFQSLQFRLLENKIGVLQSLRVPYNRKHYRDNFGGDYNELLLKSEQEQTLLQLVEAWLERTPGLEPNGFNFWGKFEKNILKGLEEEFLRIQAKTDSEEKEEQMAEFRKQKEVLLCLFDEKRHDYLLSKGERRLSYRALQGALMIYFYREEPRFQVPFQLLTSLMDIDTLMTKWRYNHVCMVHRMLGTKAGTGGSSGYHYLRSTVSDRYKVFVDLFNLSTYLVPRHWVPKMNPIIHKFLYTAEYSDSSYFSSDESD

[3] = biological target: T1, Indoleamine 2,3-dioxygenase 1; assay: Inhibition of human IDO1 transfected in HEK293 clone 6 cells by HPLC analysis; type: cell-based
Target sequence in this assay (P14902 whole entry, looked up): as the sequence (P14902 whole entry) above

[4] = biological target: Indoleamine 2,3-dioxygenase 1 (Mus musculus, UniProt P28776); assay: Inhibition of mouse IDO1 in P815 clone 6 cells by HPLC analysis; type: cell-based
Sequence of Indoleamine 2,3-dioxygenase 1 (Mus musculus, UniProt P28776) (P28776 whole entry): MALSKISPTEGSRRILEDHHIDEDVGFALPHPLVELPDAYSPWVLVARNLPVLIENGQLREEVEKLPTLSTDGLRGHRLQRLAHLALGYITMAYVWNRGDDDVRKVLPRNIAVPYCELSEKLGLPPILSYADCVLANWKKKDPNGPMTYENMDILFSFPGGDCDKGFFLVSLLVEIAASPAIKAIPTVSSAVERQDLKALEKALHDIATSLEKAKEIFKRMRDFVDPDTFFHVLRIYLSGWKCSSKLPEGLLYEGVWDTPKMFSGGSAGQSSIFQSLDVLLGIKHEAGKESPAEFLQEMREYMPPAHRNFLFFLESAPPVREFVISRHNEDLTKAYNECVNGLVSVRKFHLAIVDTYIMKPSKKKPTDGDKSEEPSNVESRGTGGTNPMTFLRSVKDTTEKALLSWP
Method in brief: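 Murine mastocytoma P815 stably transfected cells were used: P815-mIDO1 clone 6 for mouse IDO1 and P815B-hIDO1 clone 6 for human IDO1. Cells with inhibitor were incubated at 37 °C until under 50% of tryptophan was consumed, as tracked in control wells by pDMAB absorbance at 480 nm. Supernatant was TCA-precipitated, and tryptophan and kynurenine were quantified by C18 HPLC. Values are the mean of ≥2 independent assays.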

[5] = biological target: Tryptophan 2,3-dioxygenase (Homo sapiens, UniProt P48775); assay: Inhibition of human TDO transfected in mouse P815B clone 19 cells by HPLC analysis; type: cell-based
Sequence of Tryptophan 2,3-dioxygenase (Homo sapiens, UniProt P48775) (P48775 whole entry): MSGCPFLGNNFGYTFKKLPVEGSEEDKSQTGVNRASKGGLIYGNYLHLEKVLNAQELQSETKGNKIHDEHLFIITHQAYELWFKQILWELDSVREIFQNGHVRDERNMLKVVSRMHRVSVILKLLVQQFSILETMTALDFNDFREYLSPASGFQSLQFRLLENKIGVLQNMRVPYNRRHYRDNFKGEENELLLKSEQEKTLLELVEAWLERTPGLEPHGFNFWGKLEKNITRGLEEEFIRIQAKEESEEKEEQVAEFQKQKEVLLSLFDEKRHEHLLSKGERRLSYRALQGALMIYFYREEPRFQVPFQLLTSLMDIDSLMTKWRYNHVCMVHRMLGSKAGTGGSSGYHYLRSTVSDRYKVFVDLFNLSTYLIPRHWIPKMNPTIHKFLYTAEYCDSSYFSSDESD

[6] = biological target: T1, Indoleamine 2,3-dioxygenase 1; assay: Inhibition of human IDO1 transfected in mouse P815B clone-6 cells by HPLC analysis; type: cell-based
Target sequence in this assay (P14902 whole entry): as the sequence (P14902 whole entry) above

physchem = details: pH 2
[7] = biological target: T1, Indoleamine 2,3-dioxygenase 1; details: at 1 mM
Target sequence in this assay (P14902 whole entry, looked up): as the sequence (P14902 whole entry) above

SMILES	IC50 [1]	CC50 (HepG2)	IC50 [2]	inhibition [3]	IC50 [4]	IC50 [5]	IC50 [6]	inhibition [7]	also measured
Cc1ccc(N)cc1-c1c[nH]nn1	3200 µM								
Fc1ccc2c(/C=C/c3nnn[nH]3)c[nH]c2c1		> 100 µM	17 µM	Active	> 100 µM				
Clc1cccc(-c2c[nH]nn2)c1Cl	23 µM	> 100 µM	> 100 µM	Active	1.7 µM	> 100 µM	> 100 µM		pKa (physchem): 8.06
O=[N+]([O-])c1cccc(-c2c[nH]nn2)c1	15 µM	> 100 µM	> 100 µM	Active	0.11 µM	> 100 µM	24 µM		
Clc1ccccc1-c1c[nH]nn1	32 µM		> 100 µM		1.5 µM	> 100 µM	> 100 µM		pKa (physchem): 8.5
Clc1ccc(-c2c[nH]nn2)cc1	530 µM								pKa (physchem): 8.46
Clc1cccc(-c2c[nH]nn2)c1	1.2 µM	> 100 µM	> 100 µM	Active	0.02 µM	> 100 µM	0.62 µM		pKa (physchem): 8.32
FC(F)(F)c1ccccc1-c1c[nH]nn1	650 µM	> 100 µM	> 100 µM	Active	20 µM	> 100 µM	> 100 µM		
Cc1cccc(-c2c[nH]nn2)c1	22 µM	> 100 µM	> 100 µM	Active	0.12 µM	> 100 µM	7 µM		
Cc1cccc(-c2cnnn2-c2ccccc2)c1								inactive	
Cc1c(Cl)cccc1-c1c[nH]nn1	72 µM								
Oc1cccc(-c2c[nH]nn2)c1	310 µM	> 100 µM	> 100 µM	Active	1.3 µM	> 100 µM	> 100 µM		
FC(F)(F)c1cc(-c2c[nH]nn2)ccn1	15 µM	> 100 µM	> 100 µM	Active	0.34 µM	> 100 µM	56 µM		
Nc1nonc1/C(=N/O)Nc1ccc(F)c(Cl)c1		> 100 µM		Active					
Cn1cc(-c2ccccc2)nn1								inactive	
Nc1cccc(-c2c[nH]nn2)c1	1500 µM	> 100 µM	> 100 µM	Active	4 µM	> 100 µM	> 100 µM		
c1cc(-c2ccncc2)ccn1								inactive	
N#Cc1cccc(-c2c[nH]nn2)c1	2.8 µM	> 100 µM	> 100 µM	Active	0.029 µM	> 100 µM	2.9 µM		
Clc1cc(-c2c[nH]nn2)ccn1	2.8 µM	> 100 µM	> 100 µM	Active	0.06 µM	> 100 µM	3.5 µM		pKa (physchem): 7.6
Nc1nonc1C(=NO)Nc1ccc(F)c(Cl)c1			60 µM			70 µM			
FC(F)(F)c1cccc(-c2c[nH]nn2)c1	6 µM	> 100 µM	> 100 µM	Active	0.07 µM	> 100 µM	9 µM		
Cc1ccc(-c2c[nH]nn2)cc1	1000 µM								
CNc1ccccc1-c1c[nH]nn1	1800 µM								
Oc1ccc(Cl)cc1-c1c[nH]nn1		> 100 µM	> 100 µM	Active	0.002 µM	> 100 µM			
CCn1nncc1-c1ccccc1								inactive	

SMILES	IC50 [1]	CC50 (HepG2)	IC50 [2]	inhibition [3]	IC50 [4]	IC50 [5]	IC50 [6]	inhibition [7]	also measured
FC(F)(F)c1ccc(-c2c[nH]nn2)cc1	2300 µM								
Oc1ccccc1-c1c[nH]nn1	15 µM	> 100 µM	> 100 µM	Active	0.022 µM	> 100 µM	1.7 µM		
Nc1ccccc1-c1c[nH]nn1	60 µM	> 100 µM	> 100 µM	Active	1.7 µM	> 100 µM	> 100 µM		
CCc1cccc(-c2c[nH]nn2)c1	13 µM	> 100 µM	> 100 µM	Active	0.03 µM	> 100 µM	1.1 µM		
c1cncc(-c2c[nH]nn2)c1	1000 µM								pKa (physchem): 8.14
Cc1ccccc1-c1c[nH]nn1	39 µM	> 100 µM	> 100 µM	Active	1.7 µM	> 100 µM	> 100 µM		
Cn1nncc1-c1cccc(Cl)c1								inactive	
Brc1ccccc1-c1c[nH]nn1	6.4 µM		> 100 µM		0.034 µM	> 100 µM	2.6 µM		
Cc1ccc2[nH]nnc2c1								inactive	
c1nnn[nH]1 [TETRAZOLE]									pKa (physchem): 4.79
Cn1nncc1-c1ccccc1								inactive	
c1ccc(-c2ccncc2)cc1								inactive	
Brc1cccc(-c2c[nH]nn2)c1	2 µM	> 100 µM	> 100 µM	Active	0.023 µM	> 100 µM	0.94 µM		
c1cc(-c2cnn[nH]2)ccn1	85 µM								pKa (physchem): 7.85
Cc1ccc(Cl)cc1-c1c[nH]nn1	4.3 µM	> 100 µM	> 100 µM	Active	0.12 µM	> 100 µM	14 µM		
c1ccc(-c2ccncn2)cc1								inactive	
c1ccc(-c2cnnn2-c2ccccc2)cc1								inactive	
COc1ccccc1-c1cnnn1-c1ccccc1								inactive	
C1=C(c2c[nH]nn2)CCCC1								inactive	
c1cc(-c2c[nH]cn2)ccn1	1800 µM								
Cc1[nH]nnc1-c1ccccc1								inactive	pKa (physchem): 9.11
Clc1ccc(Cl)c(-c2c[nH]nn2)c1	6.4 µM	> 100 µM	> 100 µM	Active	0.15 µM	> 100 µM	34 µM		pKa (physchem): 8.17
Cn1ncc(-c2ccccc2)n1								inactive	
Fc1ccc(-c2c[nH]nn2)cc1	190 µM		> 100 µM		2.1 µM	> 100 µM	> 100 µM		
Cc1cccc(NC(=O)C(F)(F)F)c1-c1c[nH]nn1	3000 µM								

SMILES	IC50 [1]	CC50 (HepG2)	IC50 [2]	inhibition [3]	IC50 [4]	IC50 [5]	IC50 [6]	inhibition [7]	also measured
Brc1ccccc1-c1cnn[nH]1		> 100 µM		Active					
O=Cc1ccccc1-c1c[nH]nn1	1300 µM								
Oc1ccccc1-c1ccno1								inactive	
Clc1cccc(-c2cnnn2-c2ccccc2)c1								inactive	
NCCc1ccccc1-c1c[nH]nn1								inactive	
Brc1cc(-c2c[nH]nn2)ccn1	3.3 µM	> 100 µM	> 100 µM	Active	0.05 µM	> 100 µM	2.9 µM		
CCn1cc(-c2ccccc2)nn1								inactive	
Cc1cccc(N)c1-c1c[nH]nn1	1200 µM								
CCCCn1cc(-c2ccccc2)nn1								inactive	
CCc1ccccc1-c1c[nH]nn1	230 µM	> 100 µM	> 100 µM	Active	13 µM	> 100 µM	> 100 µM		
CCCCn1nncc1-c1ccccc1								inactive	
c1ccc2[nH]nnc2c1								inactive	
c1ccc(-c2nnn[nH]2)cc1								inactive	pKa (physchem): 4.53
c1ccc(Cn2cc(-c3ccccc3)nn2)cc1								inactive	
O=C(O)CCc1ccccc1-c1c[nH]nn1								inactive	
Clc1ccccc1-c1cnn[nH]1		> 100 µM		Active					
c1ccc(SCc2c[nH]nn2)cc1								inactive	
Fc1ccccc1-c1c[nH]nn1	80 µM	> 100 µM	> 100 µM	Active	0.63 µM	> 100 µM	70 µM		
Fc1ccc(-c2cnn[nH]2)cc1		> 100 µM		Active					
CCn1ncc(-c2ccccc2)n1								inactive	
Fc1ccc(-c2cnnn2-c2ccccc2)cc1								inactive	
c1ccc(Cc2c[nH]nn2)cc1								inactive	
c1c[nH]cn1 [IMIDAZOLE]									pKa (physchem): 14.5
c1ccc(Cn2nncc2-c2ccccc2)cc1								inactive	
Cn1cc(-c2cccc(Cl)c2)nn1								inactive	
